The record followed here is paper PMC11756393 (Scientific Reports, 2025).

Data set [1] has as its system macrophages (human monocytes THP-1 differentiated). The data set is described as follows: MTT cytotoxicity assay on macrophages. As to conditions: SI as a marker of toxicity. The data set is classed as cell-based. The procedure, abridged: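 THP-1 monocytes were differentiated to macrophages and grown at 37 °C, 5% CO2 in RPMI 1640 with 10% FBS. Test compound added in triplicate; untreated wells and medium with 1% DMSO served as controls. After 72 h, MTT was added for 4 h, formazan dissolved in DMSO and absorbance read at 490 nm. CC50 by probit analysis, mean ± SD; SI = CC50/amastigote IC50.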

The subject of another data set is L. tropica promastigotes. As to the kind of experiment: MTT assay on promastigotes. The format is cell-based, Leishmania tropica. Conditions: for Combined effect with meglumine antimonate on promastigotes (in words): combination with MA, compared with MA monotherapy; for Inhibitory activity on promastigotes (in words): compound alone, compared with meglumine antimonate. The method in brief:
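L. tropica promastigotes grown at 24 °C in RPMI 1640 with 10% FBS, seeded at 5 × 10^5 cells/ml and left overnight. Test compound then added in triplicate for 72 h. MTT for 4 h, formazan dissolved in DMSO, absorbance read at 490 nm. IC50 from nonlinear regression against untreated control. Meglumine antimonate combinations scored by combination index and isobologram additivity line.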

On to `COc1ccc(C2Oc3ccccc3C=C2[N+](=O)[O-])cc1` (stereo not drawn) [Compound 4d, 2-(4-methoxyphenyl)-3-nitro-2H-chromene], for which the “Safety for mammalian macrophages judged by SI (in words)” value (from here on “Safety for mammalian macrophages judged”) in data set [1] is on record as “highly safe”.

As for `Cc1ccc(COc2cccc(C3Oc4ccccc4C=C3[N+](=O)[O-])c2)cc1` (stereo not drawn) [Compound 4k, 2-(3-((4-methylbenzyl)oxy)phenyl)-3-nitro-2H-chromene], in the data set with L. tropica promastigotes, the “Combined effect with meglumine antimonate on promastigotes (in words)” value (from here on “Combined effect”) is listed as “most pronounced synergistic effects” and the “Inhibitory activity on promastigotes (in words)” value (“Inhibitory activity” below) was “comparable to meglumine antimonate”.

Regarding `O=[N+]([O-])C1=Cc2ccccc2OC1c1cccc(OCc2ccc(Cl)cc2)c1` (stereo not drawn) [Compound 4n, 2-(3-((4-chlorobenzyl)oxy)phenyl)-3-nitro-2H-chromene], in the data set on L. tropica promastigotes, the “Combined effect” value is “most pronounced synergistic effects” and the “Inhibitory activity” value was “comparable to meglumine antimonate”. The “Safety for mammalian macrophages judged” value in data set [1] is given as “highly safe”.

Regarding `O=[N+]([O-])C1=Cc2ccccc2OC1c1cccc(OCc2ccc([N+](=O)[O-])cc2)c1` (stereo not drawn) [Compound 4o, 3-nitro-2-(3-((4-nitrobenzyl)oxy)phenyl)-2H-chromene], in the data set with L. tropica promastigotes, the “Combined effect” value is “most pronounced synergistic effects” and the “Inhibitory activity” value was “comparable to meglumine antimonate”. In addition, the “Safety for mammalian macrophages judged” value in data set [1] is reported as “highly safe”.
